Results from ChEMBL document CHEMBL4257448, “Deciphering the origins of molecular toxicity of combretastatin A4 and its glycoconjugates: interactions with major drug transporters and their safety profiles in vitro and in vivo” (Medchemcomm, 2017).

Legend:
[1] = Drug uptake in mock transfected HEK293 cells by HPLC-UV assay; assay type: ADME, cell-based; settings: human
[2] = Ratio of CA4 aqueous solubility to test compound aqueous solubility; assay type: physicochemical; settings: buffer
HT-29 = experiment: […] for human HT-29 cells assessed as reduction in cell viability after 72 hrs by MTT assay; assay type: functional
Method in brief: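 HT29 cells were cultured in RPMI-1640 with glutamine and 10% FBS, seeded at 2000–7500 cells/well, and exposed for 72 h to drug in DMSO (final DMSO <0.1%). MTT was added at 0.83 mg mL−1 final and incubated overnight, then cells were lysed in SDS/HCl and read at 570 nm. Survival was expressed as percent of drug-free control; five replicate wells.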

[3] = target: T1, Solute carrier organic anion transporter family member 2B1 (Homo sapiens, UniProt O94956); experiment: Substrate activity at human OATP2B1 expressed in HEK293 cells assessed as compound uptake by HPLC-UV method relative to control; assay type: ADME, cell-based
T1 sequence (O94956 whole entry): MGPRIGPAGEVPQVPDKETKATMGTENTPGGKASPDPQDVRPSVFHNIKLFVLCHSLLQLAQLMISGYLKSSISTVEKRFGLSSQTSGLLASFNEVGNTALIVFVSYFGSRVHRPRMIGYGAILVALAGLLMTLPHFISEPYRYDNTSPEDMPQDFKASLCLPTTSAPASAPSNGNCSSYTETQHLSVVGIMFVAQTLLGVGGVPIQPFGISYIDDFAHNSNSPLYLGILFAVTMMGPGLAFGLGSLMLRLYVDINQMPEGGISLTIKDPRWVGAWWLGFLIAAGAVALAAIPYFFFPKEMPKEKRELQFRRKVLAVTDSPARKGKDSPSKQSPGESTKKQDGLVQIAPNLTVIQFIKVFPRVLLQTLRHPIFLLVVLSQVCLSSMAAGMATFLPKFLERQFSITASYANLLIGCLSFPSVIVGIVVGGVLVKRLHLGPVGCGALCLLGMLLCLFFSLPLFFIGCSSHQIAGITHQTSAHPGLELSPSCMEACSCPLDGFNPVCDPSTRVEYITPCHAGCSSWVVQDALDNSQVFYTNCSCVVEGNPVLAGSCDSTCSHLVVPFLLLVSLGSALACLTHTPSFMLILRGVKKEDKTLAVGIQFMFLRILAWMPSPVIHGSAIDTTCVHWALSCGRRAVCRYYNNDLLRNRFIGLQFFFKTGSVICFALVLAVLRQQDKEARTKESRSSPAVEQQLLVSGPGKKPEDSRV

[4] = target: T1, Solute carrier organic anion transporter family member 2B1; experiment: Substrate activity at human OATP2B1 expressed in HEK293 cells assessed as compound uptake in presence of OATP2B1 inhibitor rifampicin by HPLC-UV method; assay type: ADME, cell-based
[5] = Drug uptake in mock transfected HEK293 cells in presence of OATP2B1 inhibitor rifampicin by HPLC-UV method; assay type: ADME, cell-based; settings: human
Mus musculus = experiment: Ratio of compound MTD to CA4 MTD in ip dosed DBA/2 mouse assessed as reduction in 15% body weight administered as daily dose for 3 days; assay type: ADME, organism-based; settings: in vivo, 72 h

SMILES	Drug uptake [1]	Ratio [2]	Ratio IC50 (HT-29)	Drug uptake [3] [%]	Drug uptake [4]	Drug uptake [5]	Ratio (Mus musculus)
COc1ccc(/C=C\c2cc(OC)c(OC)c(OC)c2)cc1O [COMBRETASTATIN A4]	Active	–	–	–	–	–	–
COc1ccc(/C=C\c2cc(OC)c(OC)c(OC)c2)cc1O[C@@H]1O[C@H](CO)[C@@H](O)[C@H](O)[C@H]1O	–	610	9.59	60	Active	Active	16
